Test [1] can be described thus: Neuronal voltage-dependent calcium channel (VDCC) inhibitory activity determined in rat cortical synaptosomes. The test is classed as subcellular, Brain. In short, it runs like this: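 Rat cortical synaptosomes depolarized with KCl; rise in intracellular Ca2+ measured fluorimetrically with Fura2; IC50 (µM) for inhibition of the KCl-elicited [Ca2+]i elevation; racemic test compounds.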

Test [2] relates to Mus musculus. Nature of the test: Anti seizure activity was evaluated in the audiogenic seizure model using DBA/2 mice at 10 mg/kg (iv). The class given is functional. In short, it runs like this:
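DBA/2 mice given test compound iv at 10 mg/kg; 5 min later each mouse placed singly under a perspex dome and exposed to sound (100 dB, 11 kHz) continued for 60 s; scored for sound-induced tonic convulsion.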

With `CC(C)C(C#N)(CCCN1CCN(CCCc2ccccc2)CC1)c1ccccc1` (stereo unspecified), the IC50 in test [1] amounted to 4.5 µM.

Regarding `CC(C)C(C#N)(CCCN1CCN(CCOc2cccnc2)CC1)c1ccccc1` (stereo unspecified), in test [1], the half-inhibitory concentration (IC50) was more than 16 µM.

Turning to `CC(C)C(C#N)(CCCN1CCN(CCOc2ccccc2C#N)CC1)c1ccccc1` (stereo unspecified), the half-inhibitory concentration (IC50) in test [1] is 16 µM.

On to `CC(C)C(C#N)(CCCN1CCN(c2ccccc2)CC1)c1ccccc1` (stereo unspecified), for which the IC50 in test [1] was more than 16 µM.

Take `CC(C)C(C#N)(CCCN1CCN(CCO)CC1)c1ccccc1` (stereo unspecified): the IC50 in test [1] was more than 16 µM.

On to `CC(C)C(C#N)(CCCN1CCN(Cc2ccccc2)CC1)c1ccccc1` (stereo unspecified), for which, in test [1], the IC50 was found to be 12 µM.

Regarding `CC(C)C(C#N)(CCCN1CCNCC1)c1ccccc1` (stereo unspecified), the IC50 in test [1] is more than 16 µM.

`CC(C)C(C#N)(CCCN1CCN(CCOc2ccc(F)cc2)CC1)c1ccccc1` (stereo unspecified): in test [2], the Protection is given as 100%. In test [1], the IC50 came to 5.9 µM.

As to `CC(C)C(C#N)(CCCN1CCN(CCOc2ccccn2)CC1)c1ccccc1` (stereo unspecified), in test [1], the IC50 is more than 16 µM.

Regarding `CC(C)C(C#N)(CCCN1CCN(CCOc2ccc(N)cc2)CC1)c1ccccc1` (stereo unspecified), the IC50 in test [1] amounted to 13 µM.

For `CC(C)C(C#N)(CCCN1CCN(CCOc2ccc([N+](=O)[O-])cc2)CC1)c1ccccc1` (stereo unspecified), in test [1], the IC50 was determined as 7.5 µM.

On to `C#CCCCCN1CCN(CCCC(C#N)(c2ccccc2)C(C)C)CC1` (stereo unspecified), for which the IC50 in test [1] is more than 16 µM.

For the compound `CC(C)C(C#N)(CCCN1CCN(CCOc2ccc(N(C)C)cc2)CC1)c1ccccc1` (stereo unspecified), in test [1], the IC50 was more than 16 µM.

For `CC(C)C(C#N)(CCCN1CCN(C)CC1)c1ccccc1` (stereo unspecified), the IC50 in test [1] is more than 16 µM.

With `CC(C)C(C#N)(CCCN1CCN(CCOc2ccncc2)CC1)c1ccccc1` (stereo unspecified), the IC50 in test [1] was more than 16 µM.

Consider `CC(C)C(C#N)(CCCN1CCN(CCOc2cccc(C#N)c2)CC1)c1ccccc1` (stereo unspecified), for which, in test [1], the IC50 was 7.7 µM.

For the compound `CC(C)C(C#N)(CCCN1CCN(CCOc2ccc(F)c(F)c2)CC1)c1ccccc1` (stereo unspecified), in test [1], the IC50 was determined as 5.2 µM.

`CC(C)C(C#N)(CCCN1CCN(CCOc2ccccc2F)CC1)c1ccccc1` (stereo unspecified): the IC50 in test [1] came to 9.3 µM.

As for `CC(C)C(C#N)(CCCN1CCN(CCOc2ccc(Cl)cc2)CC1)c1ccccc1` (stereo unspecified), the IC50 in test [1] is 3.4 µM.

As for `CC(C)C(C#N)(CCCN1CCN(CCOc2ccc(C#N)cc2)CC1)c1ccccc1` (stereo unspecified), in test [1], the IC50 is 13 µM.

As to `CC(C)C(C#N)(CCCN1CCN(CCc2ccccc2)CC1)c1ccccc1` (stereo unspecified), in test [1], the IC50 was found to be 7.7 µM.

Consider `COc1ccc(OCCN2CCN(CCCC(C#N)(c3ccccc3)C(C)C)CC2)cc1` (stereo unspecified), for which, in test [1], the IC50 is 9.6 µM.

As to `CC(C)C(C#N)(CCCN1CCN(CCOc2cccc(F)c2)CC1)c1ccccc1` (stereo unspecified), the IC50 in test [1] was 6.2 µM.

Regarding `CC(C)C(C#N)(CCCN1CCN(CCOc2cccc3ccccc23)CC1)c1ccccc1` (stereo unspecified), in test [1], the IC50 worked out at 2.5 µM.

Consider `CC(C)C(C#N)(CCCN(C)CCc1ccccc1)c1ccccc1` (stereo unspecified) [EMOPAMIL], for which the IC50 in test [1] is 28 µM.
